Screening data: PubChem, several laboratories
A selection: hits, their analogues and other compounds. The true share with any hit is near 2.9%.
EBNA-1 inhibitor: blocks EBNA-1 binding to DNA; EBNA-1 DNA binding, fluorescence polarization; inhibition, % at 14.8 µM; 0.34% of 300,000 active; AID 1950; in the data active = inhibition above about 28%
PfM18AAP inh-1: blocks P. falciparum M18 aspartyl aminopeptidase; recombinant PfM18AAP, H-Glu-NHMec fluorogenic cleavage; inhibition, % at 7.35 µM; 1.2% of 290,000 active; AID 1822;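 active = inhibition above the campaign mean inhibition over all tested compounds plus 3 SD, cut at about 28% in these data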
UBC13 polyUb: blocks human UBC13 polyubiquitin chain formation; inhibition, % at 20 µM; TR-FRET; P61088; 0.47% of 330,000 active; in the data active = inhibition above about 45%, passing the limit was not always enough
PfG6PD inh: PfG6PD (Plasmodium falciparum) enzyme inhibition; PfGluPho enzyme, NADPH resazurin-diaphorase fluorescence; inhibition, % at 20 µM; 0.78% of 350,000 active;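 active = inhibition reaching at least a set limit at 20 µM in the primary screen, cut at about 59% in these data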
Apaf-1 inh: inhibitors of human Apaf-1 apoptosome; O14727; reconstituted apoptosome caspase-3 activity, DEVD-Rh110 fluorescence; inhibition, % at 20 µM; 0.71% of 330,000 active; AID 489030; active = inhibition of at least 40% at 20 µM
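System: reconstituted apoptosome with Apaf-1, cytochrome c, caspase-9, procaspase-3, dATP; Signal: Rh110 fluorescence intensity; Schedule: 30 min compound preincubation, 50 min activation, room temperature; Reagent: cytochrome c trigger plus (Z-DEVD)2-Rh110 caspase-3 substrate.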
ZTA DNA inh: ZTA (EBV) inhibition in EBNA-1 counter-screen | inhibition, % at 11 µM | P03206 | 0.15% of 320,000 active | ZTA-DNA binding, fluorescence polarization | AID 2234; in the data active = inhibition above about 33%
Target sequence (P03206 whole entry, looked up): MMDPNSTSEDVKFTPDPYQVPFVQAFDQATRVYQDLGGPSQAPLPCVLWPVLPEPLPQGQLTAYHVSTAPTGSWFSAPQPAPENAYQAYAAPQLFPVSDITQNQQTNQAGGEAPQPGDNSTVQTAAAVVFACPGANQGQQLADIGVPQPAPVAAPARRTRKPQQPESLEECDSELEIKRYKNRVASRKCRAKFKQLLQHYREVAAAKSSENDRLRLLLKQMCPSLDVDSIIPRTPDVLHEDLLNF
PfM18AAP inh-2: confirmation of Plasmodium falciparum M18 aspartyl aminopeptidase inhibitors. recombinant PfM18AAP, H-Glu-NHMec fluorogenic cleavage. inhibition, % at 7.35 µM. 28% of 2,400 active. AID 2170. shares compounds with PfM18AAP inh-1;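 active = mean inhibition over replicate wells above the hit cutoff set for the earlier primary screen, cut at about 29% in these data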
CTSL1 confirm: counter-screen for PFM18AAP inhibitors: confirmation of human cathepsin L inhibitors; shares compounds with PfM18AAP inh-1; inhibition, % at 5.96 µM; 2,400 tested, under 10 active; purified cathepsin L1, Z-Leu-Arg-MCA fluorescence; AID 2178;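 active = average inhibition across replicates above the hit cutoff set in the earlier primary screen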
Target sequence (P07711 whole entry, looked up): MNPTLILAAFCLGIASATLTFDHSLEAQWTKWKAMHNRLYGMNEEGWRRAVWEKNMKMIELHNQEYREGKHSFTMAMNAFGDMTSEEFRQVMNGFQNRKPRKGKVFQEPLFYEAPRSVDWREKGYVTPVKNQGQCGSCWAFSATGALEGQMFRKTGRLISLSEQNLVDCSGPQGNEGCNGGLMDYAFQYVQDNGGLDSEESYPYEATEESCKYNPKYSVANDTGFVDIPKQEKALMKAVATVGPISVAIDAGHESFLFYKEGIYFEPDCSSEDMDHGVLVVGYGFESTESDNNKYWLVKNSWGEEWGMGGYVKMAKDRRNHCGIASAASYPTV
Numbers stand for hits; - = inactive; . = not tested or not shown.

SMILES	EBNA-1 inhibitor	PfM18AAP inh-1	UBC13 polyUb	PfG6PD inh	Apaf-1 inh	ZTA DNA inh	PfM18AAP inh-2	CTSL1 confirm
Cc1cccc(C)c1-n1c(C)cc(/C=N\Nc2ccc([N+](=O)[O-])cn2)c1C	-	51.2	-	-	-	-	-	-
CN(C)c1ccc(-c2cc(O)c3ncccc3c2)cc1	.	.	-	-	-	-	.	.
CC(C)(C)NC(=O)NC(=O)COC(=O)c1cc[n+]([O-])cc1	-	-	-	-	-	-	.	.
CC1(c2nnc(-c3ccc(F)cc3)o2)CC(c2ccncc2)=NO1 (stereo unspecified)	-	.	-	.	-	-	.	.
CCCCNC(=O)c1onc(CSc2cccc3ccccc23)c1C(=O)O	-	-	-	-	-	-	.	.
Cc1cnc(C(=O)OCC(=O)N2CC(C)CC(C)C2)cn1 (stereo unspecified)	.	.	-	-	-	.	.	.
CC(C)(C)c1ccc(OCC(=O)NNC(=O)c2cccnc2)cc1	-	-	-	-	-	-	.	.
CCOc1ccc(C(=O)NCC(=O)N2CCC3CCCCC3C2)cc1OCC (stereo unspecified)	-	-	-	-	-	-	.	.
COc1ccc(/C=C/C(=O)Nn2cnnc2)cc1	-	80	-	-	-	-	71	-
NC(=O)C1CCN(C(=O)COc2ccc(Nc3ccccc3)cc2)CC1	-	34	-	-	-	-	-	-
Oc1ccccc1N=Cc1c(O)ccc2oc3c(c12)CCCC3	-	39.1	-	-	-	-	-	-
Cc1ccn(CCC(=O)N2CCc3ccccc32)n1	-	-	-	-	-	-	.	.
CCc1ccccc1NC(=O)Nn1cnnc1	-	56	-	-	-	-	38	-
COc1ccc(Cl)cc1NC(=O)Nn1cnnc1	-	81	-	-	-	-	74	-
O=[N+]([O-])c1ccc(N/N=C/c2cn(Cc3ccc(F)cc3)c3ccccc23)nc1	-	40.1	.	-	.	-	-	-
CCc1cc(C(=O)Cc2cnn(-c3ccccc3)c2)c(O)cc1O	-	-	-	-	-	-	.	.
Cc1c(NC(=O)C(C)Oc2cccc(F)c2)c(=O)n(-c2ccccc2)n1C (stereo unspecified)	.	.	-	-	-	.	.	.
CC(=O)Oc1ccc(C(=O)O)cc1OC(C)=O	-	70.2	-	-	-	-	50.4	-
Cc1[nH]nc2c1[C@@H](c1ccccc1[N+](=O)[O-])C(C#N)=C(N)O2	-	35.9	-	-	-	-	-	-
COc1cccc(C(=O)NCC(c2ccc3c(c2)OCO3)N2CCN(c3ccc(F)cc3)CC2)c1 (stereo unspecified)	-	.	-	-	-	-	.	.
CC1(C)C2([N+](=O)[O-])CN3CC1([N+](=O)[O-])CN(C2)C3c1ccc(O)c(O)c1 (stereo unspecified)	-	77	-	-	-	-	84	-
CC1=CC(=O)C(C(C)C)=C/C1=N/OC(=O)c1cccc([N+](=O)[O-])c1	-	-	-	-	-	-	.	.
Cc1csc(/C(=N/OC(=O)c2ccco2)C(N)=O)n1	-	50.9	-	-	-	-	-	-
CC1(C)CC(=O)C=C(NNC(=O)c2cccnc2)C1	-	-	-	-	-	-	.	.
Cc1ccc(C(=O)CSc2nnc3n2CCCCC3)s1	.	.	-	-	-	-	.	.
SMILES	EBNA-1 inhibitor	PfM18AAP inh-1	UBC13 polyUb	PfG6PD inh	Apaf-1 inh	ZTA DNA inh	PfM18AAP inh-2	CTSL1 confirm
CN(C)c1ccc(C2Nc3cccc4cccc(c34)N2)cc1	-	37.4	-	-	-	-	-	-
COc1cc2c(c(OC)c1OC)-c1ccc(N(C)CC(OC)OC)c(=O)cc1[C@@H](NC(C)=O)CC2	-	45	-	-	-	-	-	-
Nc1cc(=O)nc2cn[nH]n12	.	.	.	-	.	.	.	.
Cc1[nH]nc2c1C(c1cc(Br)cs1)C(C#N)=C(N)O2 (stereo unspecified)	-	71.7	-	-	-	-	62.2	-
Cc1ccc(C)c(NC(=O)Nn2cnnc2)c1	-	60	-	-	-	-	41	-
O=c1[nH]c(=S)[nH]cc1Oc1ccccc1	.	.	.	-	.	.	.	.
COc1cc(/C=N/Nc2ccc([N+](=O)[O-])cn2)cc(OC)c1O	.	37.6	-	-	-	.	-	-
C/C(CC(=O)Nc1ccc2ccccc2c1)=N\NC(=O)c1ccc(O)c(O)c1	-	68	-	-	-	-	50	-
Cn1c(-c2cccc3ccccc23)n[nH]c1=S	-	37.0	-	-	-	-	-	-
Cc1ccc(N(C)S(=O)(=O)c2c[nH]c3ccc([N+](=O)[O-])cc23)cc1	-	-	-	-	-	-	.	.
Cc1ccc(S(=O)(=O)N2C[C@H]3[C@H]4C(=O)N(c5ccccc5)C(=O)[C@H]4C[C@H](OC(=O)Nc4cccs4)[C@@]3(O)C2)cc1	.	.	.	-	.	.	.	.
Cc1cccc(C(=O)NC(=S)NNC(=O)c2cccs2)c1	-	33	-	-	-	-	-	-
CC1(C)Cc2c(sc3ncn4c(=S)[nH]nc4c23)CO1	-	43	-	-	-	-	30	-
COc1cccc(Nc2nc(-c3ccc(O)cc3)cs2)c1	-	43	-	-	-	-	34	-
Cc1cc(=O)[nH]c(SCC(=O)NNC(=O)Cc2ccccc2)n1	-	35.5	-	-	-	-	-	-
CN1OC[C@@H]2CN(C(=O)CCc3ccccc3)[C@H](c3cccc(-c4ccc(C#N)cc4)c3)C[C@@H]21	.	.	.	-	.	.	.	.
NC(=O)c1sc(=S)n(-c2ccc(Br)cc2)c1N	-	38	-	-	-	-	-	-
COc1ccc(C(=O)N/N=C(\C)c2ccc3c(c2)C2C=CCC2C(c2ccccc2)N3)cc1 (stereo unspecified)	-	-	.	-	.	-	.	.
Cc1cc(NC(=O)CSc2ccc(-c3ccc4c(c3)OCO4)nn2)no1	-	-	-	.	-	-	.	.
O=C(CSc1ncn[nH]1)N1N=C(c2ccc(Cl)cc2)CC1c1ccco1 (stereo unspecified)	-	41.9	-	-	-	-	-	-
COc1cc(CN2CC(=O)N(c3cccc(Cl)c3C)C2=S)cc(OC)c1OC	-	-	-	-	-	-	.	.
Cc1c(C)n(C(=O)CSc2ncn[nH]2)c2ccccc12	-	82.7	-	-	-	-	52.2	-
CCN1CCc2c(sc(NC(=S)NC(=O)c3ccco3)c2C(N)=O)C1	-	33	-	-	-	-	-	-
COc1ccc(-c2oc3c(CC=C(C)C)c(O[C@@H]4O[C@H](CO)[C@@H](O)[C@H](O)[C@H]4O)cc(O)c3c(=O)c2O[C@@H]2O[C@@H](C)[C@H](O)[C@@H](O)[C@H]2O)cc1	-	-	-	.	-	-	.	.
Cc1ccc2c(c1)-c1c(ssc1=S)C(C)(C)N2C(=O)c1ccco1	-	39.9	-	-	-	-	-	-
COc1cc(C2c3cc4c(cc3C(O)C3COCC23)OCO4)cc(OC)c1OC (stereo unspecified)	.	.	.	-	.	.	.	.
CCOc1ccccc1NC(=O)Nn1cnnc1	-	60	-	-	-	-	44	-
CCN(CC)c1ccc2nc3c4ccccc4c(=O)cc-3oc2c1	.	38	-	-	-	.	-	-
Cc1ccc(S(=O)(=O)N[C@H](C(=O)NC2CCC(C)CC2)C(C)C)cc1 (stereo partly specified)	.	.	-	-	-	.	.	.
O=C1Nc2ccccc2/C1=C/c1ccc([N+](=O)[O-])cc1	-	35.1	-	-	-	-	-	-
